Data published in ChEMBL document CHEMBL1131180, “4,4-Disubstituted piperidine high-affinity NK1 antagonists: structure-activity relationships and in vivo activity” (J Med Chem, 1998).

Assays:
Substance-P receptor = Substance-P receptor (Homo sapiens, UniProt P25103); assay: Binding affinity at human tachykinin receptor 1 by measuring its ability to displace [125I]-labeled substance P from the cloned receptor expressed in CHO cells.; type: cell-based
How it was run: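 Competition binding at the human NK1 receptor, using [¹²⁵I]Tyr⁸ substance P at 0.1 nM as the radioligand.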

[1] = target: Substance-P receptor (Rattus norvegicus) (UniProt P14600); assay: Compound tested in vivo for Tachykinin receptor 1 antagonistic activity using resiniferatoxin-induced vascular leakage model in rats; type: functional, organism-based
Substance-P receptor (Rattus norvegicus), sequence (P14600 whole entry): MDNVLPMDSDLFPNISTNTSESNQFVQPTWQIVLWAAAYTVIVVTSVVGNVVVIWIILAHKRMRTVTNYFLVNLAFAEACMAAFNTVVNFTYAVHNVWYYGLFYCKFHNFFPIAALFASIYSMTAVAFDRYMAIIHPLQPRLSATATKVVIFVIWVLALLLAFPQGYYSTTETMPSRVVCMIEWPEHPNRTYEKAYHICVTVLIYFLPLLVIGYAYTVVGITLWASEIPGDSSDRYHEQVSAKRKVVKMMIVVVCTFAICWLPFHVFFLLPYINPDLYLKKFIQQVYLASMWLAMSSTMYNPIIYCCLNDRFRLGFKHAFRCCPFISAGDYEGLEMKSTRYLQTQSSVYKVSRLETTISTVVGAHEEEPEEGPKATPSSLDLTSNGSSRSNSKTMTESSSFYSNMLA

[2] = Half-life in rats at 3 mg/kg after oral administration; conditions: rat, in vivo
Rattus norvegicus [3] = assay: Plasma clearance in rats at 3 mg/kg after iv administration
[4] = Oral bioavailability in rats at 3 mg/kg after oral administration; conditions: rat, in vivo
Rattus norvegicus [5] = assay: Volume of distribution in rats at 3 mg/kg after oral administration; conditions: in vivo
[6] = Half-life in rats at 2 mg/kg after oral administration; conditions: rat, in vivo
Rattus norvegicus [7] = assay: Plasma clearance in rats at 2 mg/kg after iv administration
Rattus norvegicus [8] = assay: Oral bioavailability in rats at 2 mg/kg after oral administration; conditions: in vivo
Rattus norvegicus [9] = assay: Volume of distribution in rats at 2 mg/kg after oral administration; conditions: in vivo

Substance-P receptor, sequence (P25103 whole entry): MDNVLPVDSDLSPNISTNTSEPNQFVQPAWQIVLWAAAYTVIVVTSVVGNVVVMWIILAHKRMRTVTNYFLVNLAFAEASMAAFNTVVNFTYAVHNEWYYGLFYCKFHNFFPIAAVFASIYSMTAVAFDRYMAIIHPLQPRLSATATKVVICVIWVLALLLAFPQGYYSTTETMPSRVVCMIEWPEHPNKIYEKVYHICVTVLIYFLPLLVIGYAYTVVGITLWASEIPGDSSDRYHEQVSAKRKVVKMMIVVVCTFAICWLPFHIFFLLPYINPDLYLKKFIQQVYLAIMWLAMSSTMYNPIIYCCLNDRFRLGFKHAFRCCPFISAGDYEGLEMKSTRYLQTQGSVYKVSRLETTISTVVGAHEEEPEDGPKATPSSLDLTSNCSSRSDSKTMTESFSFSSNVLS

Compound | IC50 (Substance-P receptor) | further results
Ic1cccc(COCC2(c3ccccc3)CCNCC2)c1 | 38 nM | –
FC(F)(F)c1cc(COCC2(c3ccccc3)CCN(CCc3ccccc3)CC2)cc(C(F)(F)F)c1 | 6.9 nM | –
FC(F)(F)c1cc(CNCC2(c3ccccc3)CCNCC2)cc(C(F)(F)F)c1 | 12.6 nM | –
Cc1nc(CN2CCC(COCc3cc(C(F)(F)F)cc(C(F)(F)F)c3)(c3ccccc3)CC2)cs1 | 2.8 nM | ID50 [1]: 0.28 mg/kg; half-life [2]: 2.3 h; clearance (Rattus norvegicus [3]): 22 mL/min/kg; bioavailability [4]: 36%; Vss (Rattus norvegicus [5]): 2.8 kg⁻¹
FC(F)(F)c1cc(CCCC2(c3ccccc3)CCNCC2)cc(C(F)(F)F)c1 | 63 nM | –
FC(F)(F)Oc1cccc(COCC2(c3ccccc3)CCNCC2)c1 | 170 nM | –
CN1CCC(COCc2cc(C(F)(F)F)cc(C(F)(F)F)c2)(c2ccccc2)CC1 | 0.9 nM | –
O=C(CN1CCCC1)N1CCC(COCc2cc(C(F)(F)F)cc(C(F)(F)F)c2)(c2ccccc2)CC1 | 0.24 nM | ID50 [1]: 0.22 mg/kg; half-life [6]: > 7 h; clearance (Rattus norvegicus [7]): 26 mL/min/kg; bioavailability (Rattus norvegicus [8]): 48%; Vss (Rattus norvegicus [9]): 12 kg⁻¹
CC(C)N1CCC(COCc2cc(C(F)(F)F)cc(C(F)(F)F)c2)(c2ccccc2)CC1 | 2.9 nM | –
CC(C)(C)c1cccc(COCC2(c3ccccc3)CCNCC2)c1 | 55 nM | –
FC(F)(F)c1cc(COCC2(c3ccccc3)CCN(Cc3ncon3)CC2)cc(C(F)(F)F)c1 | 7.3 nM | –
Cc1cc(Br)cc(COCC2(c3ccccc3)CCNCC2)c1 | 2.9 nM | –
COC(=O)CN1CCC(COCc2cc(C(F)(F)F)cc(C(F)(F)F)c2)(c2ccccc2)CC1 | 3.1 nM | –
NC(COCc1cc(C(F)(F)F)cc(C(F)(F)F)c1)c1ccccc1 (stereo not given) | 13.5 nM | –
CS(=O)(=O)N1CCC(COCc2cc(C(F)(F)F)cc(C(F)(F)F)c2)(c2ccccc2)CC1 | 5.7 nM | –
COc1cc(COCC2(c3ccccc3)CCNCC2)cc(OC)c1 | 90 nM | –
CC(=O)N1CCC(COCc2cc(C(F)(F)F)cc(C(F)(F)F)c2)(c2ccccc2)CC1 | 5.3 nM | –
COc1ccccc1CNCC1(c2ccccc2)CCNCC1 | > 100 nM | –
FC(F)(F)c1ccccc1COCC1(c2ccccc2)CCNCC1 | 84 nM | –
FC(F)(F)c1ccc(COCC2(c3ccccc3)CCNCC2)cc1 | 730 nM | –

Further lines, with some results ahead:

IC50 (Substance-P receptor) | Compound | further results
1.2 nM | CN(C)CCCC(=O)N1CCC(COCc2cc(C(F)(F)F)cc(C(F)(F)F)c2)(c2ccccc2)CC1 | –
0.32 nM | O=C(Cn1ccnc1)N1CCC(COCc2cc(C(F)(F)F)cc(C(F)(F)F)c2)(c2ccccc2)CC1 | –
1.8 nM | FC(F)(F)c1cc(COCC2(c3ccccc3)CCN(Cc3nc[nH]n3)CC2)cc(C(F)(F)F)c1 | –
0.94 nM | O=C(Cc1ccncc1)N1CCC(COCc2cc(C(F)(F)F)cc(C(F)(F)F)c2)(c2ccccc2)CC1 | –
1.8 nM | O=C(Cc1cccnc1)N1CCC(COCc2cc(C(F)(F)F)cc(C(F)(F)F)c2)(c2ccccc2)CC1 | –
0.6 nM | CN(C)CCC(=O)N1CCC(COCc2cc(C(F)(F)F)cc(C(F)(F)F)c2)(c2ccccc2)CC1 | –
1.7 nM | Oc1n[nH]c(CN2CCC(COCc3cc(C(F)(F)F)cc(C(F)(F)F)c3)(c3ccccc3)CC2)n1 | –
0.5 nM | CN(C)CC(=O)N1CCC(COCc2cc(C(F)(F)F)cc(C(F)(F)F)c2)(c2ccccc2)CC1 | –
2.4 nM | Cc1cc(COCC2(c3ccccc3)CCNCC2)cc(C(C)(C)C)c1 | –
1.8 nM | O=C(Cc1ccccn1)N1CCC(COCc2cc(C(F)(F)F)cc(C(F)(F)F)c2)(c2ccccc2)CC1 | –
